pIC50: −log10 of the molar value. Calls of active or inactive are those of the source. No cut-off for these calls is given here.
How the values were obtained:
[1] = biological target: T1, Bromodomain-containing protein 4 (Homo sapiens, UniProt O60885); assay: Inhibition of human His-tagged BRD4 BD1 (49 to 170 residues) at 30 uM using H-SGRGK(Ac)GGK(Ac)GLGK-(Ac)GGAK(Ac)RHRK(Biotin)-OH as substrate preincubated for 30 mins followed by substrate addition measured after 30 mins by TR-FRET assay relative to control
Outline: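 BRD4 bromodomain 1 was tested using a TR-FRET assay kit. Percent inhibition was measured at a single concentration of 30, in triplicate, and reported as mean ± SD.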

[2] = biological target: T1, Bromodomain-containing protein 4; assay: Inhibition of human BRD4 BD2 (342 to 460 residues) at 30 uM preincubated for 30 mins followed by substrate addition measured after 30 mins by TR-FRET assay relative to control
Outline: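 BRD4 BD2 percent inhibition was measured at a single concentration of 30, in triplicate, and reported as mean ± SD.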

[3] = biological target: T1, Bromodomain-containing protein 4; assay: Inhibition of human His-tagged BRD4 BD1 (49 to 170 residues) using H-SGRGK(Ac)GGK(Ac)GLGK-(Ac)GGAK(Ac)RHRK(Biotin)-OH as substrate preincubated for 30 mins followed by substrate addition measured after 30 mins by TR-FRET assay
[4] = biological target: T1, Bromodomain-containing protein 4; assay: Inhibition of human BRD4 BD2 (342 to 460 residues) at 30 uM preincubated for 30 mins followed by substrate addition measured after 30 mins by TR-FRET assay
[5] = (§1) Cytotoxicity against human U937 cells assessed as decrease in cell viability after 24 hrs by MTT assay; type: functional, cell-based; conditions: U-937, 24 h
[6] = (§2) Cytotoxicity against human HL60 cells assessed as decrease in cell viability after 24 hrs by MTT assay; type: functional, cell-based; conditions: HL-60, 24 h
[7] = Cytotoxicity against human MV4-11 cells assessed as decrease in cell viability after 24 hrs by MTT assay; type: functional, cell-based; conditions: MV4-11, 24 h
U-937 = assay: as §1; type: functional, cell-based
HL-60 [8] = assay: as §2; type: functional, cell-based
HL-60 [9] = assay: Induction of morphological changes in human HL60 cells at 1 to 10 uM after 24 hrs by Hoechst 33258 staining-based fluorescence microscopy; type: functional, cell-based
Outline: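 HL-60 cells were cultured with different concentrations and stained with Hoechst 33258. Apoptotic nuclear morphology was examined under an inverted microscope.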

HL-60 [10] = assay: Induction of apoptosis in human HL60 cells assessed as early apoptotic cells at 1 uM by annexin V-FITC/propidium iodide staining-based flow cytometric analysis (reference value: 8.23%); type: functional
HL-60 [11] = assay: Induction of apoptosis in human HL60 cells assessed as late apoptotic cells at 1 uM by annexin V-FITC/propidium iodide staining-based flow cytometric analysis (reference value: 6.92%); type: functional
HL-60 [12] = assay: Induction of apoptosis in human HL60 cells assessed as necrotic cells at 1 uM by annexin V-FITC/propidium iodide staining-based flow cytometric analysis (reference value: 0.13%); type: functional
HL-60 [13] = assay: Induction of apoptosis in human HL60 cells assessed as viable cells at 1 uM by annexin V-FITC/propidium iodide staining-based flow cytometric analysis (reference value: 84.22%); type: functional; conditions: read-out: Activity
HL-60 [14] = assay: Induction of apoptosis in human HL60 cells assessed as early apoptotic cells at 5 uM by annexin V-FITC/propidium iodide staining-based flow cytometric analysis (reference value: 8.23%); type: functional
HL-60 [15] = assay: Induction of apoptosis in human HL60 cells assessed as late apoptotic cells at 5 uM by annexin V-FITC/propidium iodide staining-based flow cytometric analysis (reference value: 6.92%); type: functional
HL-60 [16] = assay: Induction of apoptosis in human HL60 cells assessed as necrotic cells at 5 uM by annexin V-FITC/propidium iodide staining-based flow cytometric analysis (reference value: 0.13%); type: functional
HL-60 [17] = assay: Induction of apoptosis in human HL60 cells assessed as viable cells at 5 uM by annexin V-FITC/propidium iodide staining-based flow cytometric analysis (reference value: 84.22%); type: functional; conditions: read-out: Activity
HL-60 [18] = assay: Induction of apoptosis in human HL60 cells assessed as early apoptotic cells at 10 uM by annexin V-FITC/propidium iodide staining-based flow cytometric analysis (reference value: 8.23%); type: functional
HL-60 [19] = assay: Induction of apoptosis in human HL60 cells assessed as late apoptotic cells at 10 uM by annexin V-FITC/propidium iodide staining-based flow cytometric analysis (reference value: 6.92%); type: functional
HL-60 [20] = assay: Induction of apoptosis in human HL60 cells assessed as necrotic cells at 10 uM by annexin V-FITC/propidium iodide staining-based flow cytometric analysis (reference value: 0.13%); type: functional
HL-60 [21] = assay: Induction of apoptosis in human HL60 cells assessed as viable cells at 10 uM by annexin V-FITC/propidium iodide staining-based flow cytometric analysis (reference value: 84.22%); type: functional; conditions: read-out: Activity
[22] = Induction of apoptosis in human HL60 cells assessed as upregulation of Bax expression at 1 to 10 uM after 24 hrs by Western blot method; type: functional, cell-based; conditions: HL-60
Outline: (§3)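 HL-60 cells were treated for 24 h. Lysates were then immunoblotted for Bax, Bcl-2, pro-caspase 3, active caspase 3 and Brd4.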

HL-60 [23] = assay: Induction of apoptosis in human HL60 cells assessed as downregulation of Bcl-2 expression at 1 to 10 uM after 24 hrs by Western blot method; type: functional, cell-based; outline: as §3
HL-60 [24] = assay: Induction of apoptosis in human HL60 cells assessed as caspase-3 cleavage at 1 to 10 uM after 24 hrs by Western blot method; type: functional, cell-based; outline: as §3
[25] = Downregulation of BRD4 expression in human HL60 cells at 1 to 10 uM after 24 hrs by Western blot method; type: functional, cell-based; conditions: HL-60; outline: as §3

## CC1C(=O)Nc2ccccc2N1C(=O)c1cccc(-c2ccccc2)c1 (stereo not drawn)
[1]
  inhibition: 72.4%
[2]
  inhibition: 23.1%
[3]
  pIC50: 5.13
[4]
  pIC50: < 4.70
[5]
  pIC50: < 4.70
[6]
  pIC50: 4.94
[7]
  pIC50: 4.88

## O=C1CCCc2c1ccn2C(=O)c1ccccc1
[1]
  inhibition: < 20%

## O=C1CCN(C(=O)c2cccc(-c3ccccc3)c2)c2ccccc2N1
[1]
  inhibition: 96.1%
[2]
  inhibition: 54.2%
[3]
  pIC50: 5.90
[4]
  pIC50: 4.95
[5]
  pIC50: < 4.70
U-937
  Activity: Dose-dependent effect
[6]
  pIC50: 5.40
HL-60 [8]
  Activity: Dose-dependent effect
[7]
  pIC50: 5.38
HL-60 [9]
  Activity: Active
HL-60 [10]
  Activity: 10.15%
HL-60 [11]
  Activity: 8.32%
HL-60 [12]
  Activity: 0.11%
HL-60 [13]
  viability at 1 µM: 81.4%
HL-60 [14]
  Activity: 21.63%
HL-60 [15]
  Activity: 32.51%
HL-60 [16]
  Activity: 0.9%
HL-60 [17]
  viability at 5 µM: 45%
HL-60 [18]
  Activity: 17.73%
HL-60 [19]
  Activity: 45.46%
HL-60 [20]
  Activity: 1.96%
HL-60 [21]
  viability at 10 µM: 34.9%
[22]
  Activity: Active
HL-60 [23]
  Activity: Active
HL-60 [24]
  Activity: Active
[25]
  Activity: Active

## COc1cc(C(=O)n2ccc3c2CCCC3=O)cc(-c2ccccc2)c1
[1]
  inhibition: 22.8%

## COc1ccccc1S(=O)(=O)Nc1ccc2c(c1)CN(C)C(=O)N2
[5]
  pIC50: < 4.70
[6]
  pIC50: 5.66
[7]
  pIC50: 5.11

## CC1C(=O)Nc2ccccc2N1C(=O)c1ccc2ccccc2c1 (stereo not drawn)
[1]
  inhibition: < 20%

## Cc1sc2c(c1C)C(c1ccc(Cl)cc1)=N[C@@H](CC(=O)OC(C)(C)C)c1nnc(C)n1-2
[5]
  pIC50: < 4.70
[6]
  pIC50: 5.28
[7]
  pIC50: 5.19

## O=C1CCCc2c1ccn2C(=O)c1ccc2ccccc2c1
[1]
  inhibition: 23.1%

## Cc1noc(C)c1NC(=O)c1ccccc1
[1]
  inhibition: < 20%

## CC1C(=O)Nc2ccccc2N1C(=O)c1ccccc1 (stereo not drawn)
[1]
  inhibition: < 20%

## O=C1CCN(C(=O)c2cccnc2)c2ccccc2N1
[1]
  inhibition: 45.2%

## COc1cc(C(=O)N2c3ccccc3NC(=O)C2C)cc(-c2ccccc2)c1 (stereo not drawn)
[1]
  inhibition: 88.7%
[2]
  inhibition: 36.2%
[3]
  pIC50: 5.20
[4]
  pIC50: < 4.70
[5]
  pIC50: < 4.70
[6]
  pIC50: 5.03
[7]
  pIC50: 4.75

## CC1C(=O)Nc2ccccc2N1C(=O)c1cccnc1 (stereo not drawn)
[1]
  inhibition: < 20%

## O=C1CCCc2c1ccn2C(=O)c1cccnc1
[1]
  inhibition: 34.2%

## O=C1CCN(C(=O)c2ccccc2)c2ccccc2N1
[1]
  inhibition: 32.4%

## O=C1CCN(C(=O)c2ccc3ccccc3c2)c2ccccc2N1
[1]
  inhibition: 25.3%

## COc1cc(C(=O)Nc2c(C)noc2C)cc(-c2ccccc2)c1
[1]
  inhibition: 64.5%
[2]
  inhibition: 36.3%
[3]
  pIC50: 5.08
[4]
  pIC50: < 4.70
[5]
  pIC50: < 4.70
[6]
  pIC50: 4.77
[7]
  pIC50: 4.72

## Cc1noc(C)c1NC(=O)c1cccc(-c2ccccc2)c1
[1]
  inhibition: 46.2%

## Cc1noc(C)c1NC(=O)c1cccnc1
[1]
  inhibition: 32.6%

## Cc1noc(C)c1NC(=O)c1ccc2ccccc2c1
[1]
  inhibition: 23.1%

## COc1cc(OC)c2c(=O)[nH]c(-c3cc(C)c(OCCO)c(C)c3)nc2c1 [APABETALONE]
[5]
  pIC50: < 4.70
[6]
  pIC50: < 4.70
[7]
  pIC50: < 4.70

## COc1cc(C(=O)N2CCC(=O)Nc3ccccc32)cc(-c2ccccc2)c1
[1]
  inhibition: 88.8%
[2]
  inhibition: 67.1%
[3]
  pIC50: 5.56
[4]
  pIC50: 5.04
[5]
  pIC50: 4.74
[6]
  pIC50: 5.08
[7]
  pIC50: 5.02

## O=C1CCCc2c1ccn2C(=O)c1cccc(-c2ccccc2)c1
[1]
  inhibition: 32.1%
